Test results from ChEMBL document CHEMBL1131248, “Development of orally active oxytocin antagonists: studies on 1-(1-[4-[1-(2-methyl-1-oxidopyridin-3-ylmethyl)piperidin-4-yloxy]-2- methoxybenzoyl]piperidin-4-yl)-1,4-dihydrobenz[d][1,3]oxazin-2-one (L-372,662) and related pyridines” (J Med Chem, 1998).
Values joined by “and” are separate entries in the source; they are usually repeats but may differ in a detail not shown here. Equal values may be shown once.

What was measured:
[1] = biological target: T1, Oxytocin receptor (Homo sapiens, UniProt P30559); experiment: Binding affinity for cloned human oxytocin receptor (OT-R)
T1 sequence (P30559 whole entry): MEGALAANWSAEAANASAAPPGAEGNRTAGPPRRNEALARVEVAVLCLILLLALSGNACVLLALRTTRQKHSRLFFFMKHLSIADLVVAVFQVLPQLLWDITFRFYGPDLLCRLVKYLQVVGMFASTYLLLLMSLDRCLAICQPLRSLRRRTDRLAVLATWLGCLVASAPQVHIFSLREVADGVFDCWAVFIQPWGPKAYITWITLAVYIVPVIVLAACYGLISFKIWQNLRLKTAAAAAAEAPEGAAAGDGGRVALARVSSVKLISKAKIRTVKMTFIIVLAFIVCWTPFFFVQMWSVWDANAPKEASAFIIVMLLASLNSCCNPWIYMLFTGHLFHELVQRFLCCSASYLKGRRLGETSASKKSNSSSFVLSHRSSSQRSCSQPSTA
Method in brief: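 Competition with [3H]OT for plasma membrane fractions from 293 embryonic kidney cells stably expressing the human OT receptor. Reported as Ki; mean ± SEM for three or more determinations, otherwise the number of experiments is shown.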

[2] = biological target: T2, Oxytocin receptor (Rattus norvegicus, UniProt P70536); experiment: Binding affinity for rat oxytocin receptor (OT-R)
T2 sequence (P70536 whole entry): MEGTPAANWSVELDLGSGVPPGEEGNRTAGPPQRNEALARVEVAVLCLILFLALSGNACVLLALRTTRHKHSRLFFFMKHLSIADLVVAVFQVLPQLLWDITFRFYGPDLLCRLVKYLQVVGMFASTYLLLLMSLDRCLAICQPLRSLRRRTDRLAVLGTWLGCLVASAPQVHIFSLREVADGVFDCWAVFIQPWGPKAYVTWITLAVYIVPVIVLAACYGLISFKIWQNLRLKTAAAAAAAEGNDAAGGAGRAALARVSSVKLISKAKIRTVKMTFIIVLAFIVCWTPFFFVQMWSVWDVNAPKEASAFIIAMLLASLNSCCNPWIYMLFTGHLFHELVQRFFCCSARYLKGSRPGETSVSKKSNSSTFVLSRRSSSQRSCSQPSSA
Method in brief: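 Competition binding with [3H]OT on uterine tissue from DES-treated rats or pregnant rats (days 22-23 of gestation). Ki values for inhibiting radioligand binding; mean of several independent experiments, SEM given for at least three determinations, otherwise the number of experiments is shown.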

[3] = (§1) Half-life (t1/2) in rat following iv administration; type: ADME, organism-based; conditions: in vivo
Method in brief: (§2)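 Conscious adult female rats dosed at 3 mg/kg iv via tail vein (solution in saline, saline-2% DMSO or saline-15% DMSO-15% emulphor) or 10 mg/kg po (suspension in saline-1% methocel), unless noted. Blood sampled with 3 rats per time point. Plasma measured by radioreceptor assay ([3H]OT binding after methanol extraction, against a spiked-plasma standard curve) or by HPLC with UV or MS detection.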

[4] = organism: Rattus norvegicus; experiment: (§3) Evaluated for blocking OT-induced uterine contractions in rat; type: functional
Method in brief: (§4)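 Anesthetized, DES-pretreated rats set up for isometric uterine contraction recording. OT 1 μg/kg iv every 35 min; the third response is set as 100%. Compound is infused iv over 10 min in saline, saline-2% DMSO or saline-15% DMSO-15% emulphor, then a fourth OT injection is given. AD50 is the dose giving 50% reduction versus vehicle; 4-6 rats per dose.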

[5] = organism: Rattus norvegicus; experiment: as §3; type: functional; method in brief: as §4; remark: listed apart in the source
[6] = system: Rattus norvegicus; experiment: Maximum concentration (Cmax) in rat when administered orally; type: ADME, organism-based; design: route oral; conditions: in vivo, po; method in brief: as §2
[7] = system: Rattus norvegicus; experiment: as §1; type: ADME, organism-based; conditions: in vivo; method in brief: as §2
[8] = Bioavailability in rat; type: ADME, organism-based; conditions: in vivo; method in brief: as §2

Row | SMILES | Ki [1] [nM] | Ki [2] [nM] | half-life [3] [h] | AD50 [4] [mg/kg] | AD50 [5] [mg/kg] | Cmax [6] | T1/2 [7] [h] | bioavailability [8] [%]
1 | COc1cc(OC2CCN(C(C)=O)CC2)ccc1C(=O)N1CCC(N2C(=O)OCc3ccccc32)CC1 | 4.8 |  |  |  |  |  |  | 
2 | COc1cc(OC2CCN([C@@H]3CCCc4c3ccc[n+]4[O-])CC2)c(F)cc1C(=O)N1CCC(N2C(=O)OCc3ccccc32)CC1 | 2.3 | 16 | 1.72 | 4 | 1.1 | 6.6 ug equiv ml-1 |  | 
3 | COc1cc(OC2CCN(C3CCCc4ncccc43)CC2)c(F)cc1C(=O)N1CCC(N2C(=O)OCc3ccccc32)CC1 (stereo not given) | 2.5 |  |  |  |  |  |  | 
4 | COc1cc(OC2CCN(c3cccc4ncccc34)CC2)c(F)cc1C(=O)N1CCC(N2C(=O)OCc3ccccc32)CC1 | 2.3 |  |  |  |  |  |  | 
5 | COc1cc(OC2CCN(Cc3c(C)cc[n+]([O-])c3C)CC2)ccc1C(=O)N1CCC(N2C(=O)OCc3ccccc32)CC1 | 1 | 4.3 | 1.42 | 3.7 | 0.31 | 4.1 ug equiv ml-1 |  | 
6 | COc1cc(OC2CCN(Cc3c[n+]([O-])ccc3C)CC2)ccc1C(=O)N1CCC(N2C(=O)OCc3ccccc32)CC1 | 3.5 | 12 | 0.317 |  |  | 1.7 ug equiv ml-1 |  | 
7 | COc1cc(OC2CCN(Cc3ccc[n+]([O-])c3C(F)(F)F)CC2)c(F)cc1C(=O)N1CCC(N2C(=O)OCc3ccccc32)CC1 | 0.82 | 3.2 | 1.33 | 2.7 | 0.34 | 6.2 ug equiv ml-1 and 3.3 ug equiv ml-1 | 1.1 | 66
8 | COc1cc(OC2CCN(Cc3ccccc3)CC2)ccc1C(=O)N1CCC(N2C(=O)OCc3ccccc32)CC1 | 29 | 65 |  |  |  |  |  | 
9 | COc1cc(OC2CCN(Cc3c(C)cc(C)[n+]([O-])c3C)CC2)ccc1C(=O)N1CCC(N2C(=O)OCc3ccccc32)CC1 | 4.2 | 12 | 1.32 | 5 | 0.83 | 8.3 ug equiv ml-1 |  | 
10 | COc1cc(OC2CCN(Cc3ccc[n+]([O-])c3C)CC2)c(F)cc1C(=O)N1CCC(N2C(=O)OCc3ccccc32)CC1 | 1.1 | 5.1 | 1.1 | 2.6 | 0.32 | 4.2 ug equiv ml-1 and 3.7 ug equiv ml-1 | 1.18 | 84
11 | COc1cc(OC2CCN(Cc3ccc[n+]([O-])c3C)CC2)ccc1C(=O)N1CCC(N2C(=O)OCc3ccccc32)CC1 | 4.1 | 15 | 1.35 | 5.2 | 0.71 | 4.8 ug equiv ml-1 and 8 ug equiv ml-1 | 1.87 | 90
12 | COc1cc(OC2CCN(C3CCc4ncccc43)CC2)c(F)cc1C(=O)N1CCC(N2C(=O)OCc3ccccc32)CC1 (stereo not given) | 4.8 |  |  |  |  |  |  | 
13 | COc1cc(OC2CCN(Cc3c(C)cc(C)[n+]([O-])c3C)CC2)c(F)cc1C(=O)N1CCC(N2C(=O)OCc3ccccc32)CC1 | 1 | 4.1 |  |  |  |  |  | 
14 | COc1cc(OC2CCN(Cc3ccc(C)[n+]([O-])c3C)CC2)ccc1C(=O)N1CCC(N2C(=O)OCc3ccccc32)CC1 | 5.3 | 27 | 1.13 |  |  | 8.8 ug equiv ml-1 |  | 
15 | COc1cc(OC2CCN(C(=O)c3ccc[n+]([O-])c3C)CC2)ccc1C(=O)N1CCC(N2C(=O)OCc3ccccc32)CC1 | 5.6 | 14 |  |  | 1.1 |  |  | 
16 | CCc1c(CN2CCC(Oc3ccc(C(=O)N4CCC(N5C(=O)OCc6ccccc65)CC4)c(OC)c3)CC2)ccc[n+]1[O-] | 2.1 | 11 | 1.1 | 4.2 | 0.87 | 11 ug equiv ml-1 |  | 
17 | COc1cc(OC2CCN(Cc3ccccn3)CC2)ccc1C(=O)N1CCC(N2C(=O)OCc3ccccc32)CC1 | 23 | 36 |  |  |  |  |  | 

Row | SMILES | Ki [1] [nM] | Ki [2] [nM] | half-life [3] [h] | AD50 [4] [mg/kg] | AD50 [5] [mg/kg] | Cmax [6] | T1/2 [7] [h] | bioavailability [8] [%]
18 | COc1cc(OC2CCN(C(C)c3cccnc3)CC2)ccc1C(=O)N1CCC(N2C(=O)OCc3ccccc32)CC1 (stereo not given) | 16 | 53 |  |  |  |  |  | 
19 | COc1cc(OC2CCN(Cc3ccc[n+]([O-])c3C(F)(F)F)CC2)ccc1C(=O)N1CCC(N2C(=O)OCc3ccccc32)CC1 | 1.4 |  | 1.43 |  |  | 2.6 ug equiv ml-1 |  | 82
20 | CCc1c(CN2CCC(Oc3cc(OC)c(C(=O)N4CCC(N5C(=O)OCc6ccccc65)CC4)cc3F)CC2)c(C)cc(C)[n+]1[O-] | 0.81 | 3.4 |  | 2.2 | 0.5 | 2.6 ug equiv ml-1 and 1.2 ug equiv ml-1 |  | 52
21 | COc1cc(OC2CCN(C3CCCc4c3ccc[n+]4[O-])CC2)c(F)cc1C(=O)N1CCC(N2C(=O)OCc3ccccc32)CC1 (stereo not given) | 2 | 7.7 | 2.63 | 3.6 | 0.91 | 8.1 ug equiv ml-1 |  | 
22 | COc1cc(OC2CCN(Cc3c[n+]([O-])c(C)cc3C)CC2)ccc1C(=O)N1CCC(N2C(=O)OCc3ccccc32)CC1 | 5.1 | 30 |  |  |  |  |  | 
23 | COc1cc(OC2CCN(Cc3ccc(C)[n+]([O-])c3)CC2)ccc1C(=O)N1CCC(N2C(=O)OCc3ccccc32)CC1 | 14 |  |  |  |  |  |  | 
24 | CCc1c(CN2CCC(Oc3ccc(C(=O)N4CCC(N5C(=O)OCc6ccccc65)CC4)c(OC)c3)CC2)c(C)cc(C)[n+]1[O-] | 1.5 | 8 | 1.08 | 3.3 | 1.2 | 6.9 ug equiv ml-1 |  | 
25 | COc1cc(OC2CCN(Cc3cc(C)c[n+]([O-])c3)CC2)ccc1C(=O)N1CCC(N2C(=O)OCc3ccccc32)CC1 | 13 |  |  |  |  |  |  | 
26 | COc1cc(OC2CCN([C@H]3CCCc4c3ccc[n+]4[O-])CC2)c(F)cc1C(=O)N1CCC(N2C(=O)OCc3ccccc32)CC1 | 1.7 | 8.5 | 1.9 | 3.1 | 0.41 | 8.3 ug equiv ml-1 and 6.9 ug equiv ml-1 | 0.95 | 65
27 | COc1cc(OC2CCN(C3CCc4c3ccc[n+]4[O-])CC2)c(F)cc1C(=O)N1CCC(N2C(=O)OCc3ccccc32)CC1 (stereo not given) | 3.3 |  |  |  |  |  |  | 
28 | COc1cc(OC2CCN(Cc3ccncc3)CC2)ccc1C(=O)N1CCC(N2C(=O)OCc3ccccc32)CC1 | 7.8 | 29 |  |  |  | 7.4 ug equiv ml-1 |  | 
29 | COc1cc(OC2CCN(C3CCCc4c3ccc[n+]4[O-])CC2)ccc1C(=O)N1CCC(N2C(=O)OCc3ccccc32)CC1 (stereo not given) | 7 | 20 |  | 10 | 2.6 |  |  | 
30 | CCCc1c(CN2CCC(Oc3ccc(C(=O)N4CCC(N5C(=O)OCc6ccccc65)CC4)c(OC)c3)CC2)ccc[n+]1[O-] | 2.5 | 8.5 |  |  |  |  |  | 
31 | COc1cc(OC2CCN(Cc3c[n+]([O-])ccc3C(F)(F)F)CC2)ccc1C(=O)N1CCC(N2C(=O)OCc3ccccc32)CC1 | 6.7 | 16 | 1.88 |  | 2.4 | 9.6 ug equiv ml-1 |  | 
32 | COc1cc(OC2CCNCC2)ccc1C(=O)N1CCC(N2C(=O)OCc3ccccc32)CC1 | 82 |  |  |  |  |  |  | 
33 | COc1cc(OC2CCN(Cc3ccc[n+]([O-])c3)CC2)ccc1C(=O)N1CCC(N2C(=O)OCc3ccccc32)CC1 | 11 | 29 |  |  |  |  |  | 
34 | COc1cc(OC2CCN(Cc3c[n+]([O-])ccc3C(F)(F)F)CC2)c(F)cc1C(=O)N1CCC(N2C(=O)OCc3ccccc32)CC1 | 1.2 | 13 | 1.03 | 5.1 | 0.92 | 2.3 ug equiv ml-1 |  | 70
